Results published in ChEMBL document CHEMBL5724801, “EUbOPEN Chemogenomics Library - Multiplex” (2024).
Several values for one entry are separate records, joined by “and”; a condition that tells them apart may be missing. Identical values can stand only once.

Columns and labels:
HEK-293T = assay: Multiplex assay against HEK293T; format: toxicity, cell-based; settings: human
How it was run: (§1)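 Live cells carried four stains from seeding: Hoechst33342, BioTracker Green Microtubule Cytoskeleton Dye, MitoTracker Red and Annexin V Alexa Fluor 680. They were imaged on a CQ1 microscope at 37°C and 5% CO2 after compound addition. Using CellPathfinder machine-learning gating, cells were split into Hoechst high-intensity objects or normal cells, normal cells into healthy, pyknosed or fragmented nuclei, and pyknosed cells into mitotic or apoptotic; tubulin, mitochondrial-mass and membrane-permeability phenotypes are per cents of healthy-nucleus cells.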

Fibroblast = assay: Multiplex assay against human fibroblast; format: toxicity, cell-based; how it was run: as §1
[1] = 24 h, 1 µM, compound concentration 1 uM
[2] = 24 h, 10 µM, compound concentration 10 uM
[3] = 48 h, 1 µM, compound concentration 1 uM
[4] = 48 h, 10 µM, compound concentration 10 uM
[5] = 12 h, 1 µM, compound concentration 1 uM
[6] = 12 h, 10 µM, compound concentration 10 uM

## N#Cc1c(Oc2cccc(OS(=O)(=O)CCCC(F)(F)F)c2)cccc1C(F)(F)F
HEK-293T; [1]
  Population Pyknosed Nuclei (%): 12% and 9%
  Population Tubulin-Different-Phenotype (%): 26% and 20%
  Total Cell Count: 654 and 412
HEK-293T; [2]
  Population Apoptotic (%): 43% and 45%
  Population Fragmented Nuclei (%): 9% and 10%
  Population Healthy Nuclei (%): 77% and 61%
  Population Membrane Permeable-Phenotype (%): 0%
  Population Mitochondria Different-Phenotype (%): 66% and 68%
  Population Mitotic Cells (%): 56% and 54%
  Population Normal (%): 86% and 52%
  Population Pyknosed Nuclei (%): 13% and 27%
  Population Tubulin-Different-Phenotype (%): 56% and 41%
  Total Cell Count: 338 and 312
HEK-293T; [3]
  Population Apoptotic (%): 20% and 56%
  Population Fragmented Nuclei (%): 13% and 12%
  Population Healthy Nuclei (%): 81% and 82%
  Population Hoechst High Intensity Objects (%): 1% and 5%
  Population Membrane Permeable-Phenotype (%): 1% and 0%
  Population Mitochondria Different-Phenotype (%): 21% and 23%
  Population Mitotic Cells (%): 79% and 43%
  Population Normal (%): 98% and 94%
  Population Pyknosed Nuclei (%): 5%
  Population Tubulin-Different-Phenotype (%): 15% and 13%
  Total Cell Count: 986 and 568
HEK-293T; [4]
  Population Apoptotic (%): 44% and 58%
  Population Fragmented Nuclei (%): 11%
  Population Healthy Nuclei (%): 78% and 69%
  Population Membrane Permeable-Phenotype (%): 0%
  Population Mitochondria Different-Phenotype (%): 44% and 47%
  Population Mitotic Cells (%): 55% and 41%
  Population Normal (%): 94% and 75%
  Population Pyknosed Nuclei (%): 10% and 18%
  Population Tubulin-Different-Phenotype (%): 29% and 23%
  Total Cell Count: 464 and 363
Fibroblast; [5]
  Population Apoptotic (%): 51% and 38%
  Population Fragmented Nuclei (%): 13% and 27%
  Population Healthy Nuclei (%): 63% and 48%
  Population Hoechst High Intensity Objects (%): 2% and 7%
  Population Membrane Permeable-Phenotype (%): 1% and 9%
  Population Mitochondria Different-Phenotype (%): 7%
  Population Mitotic Cells (%): 48% and 61%
  Population Normal (%): 97% and 92%
  Population Pyknosed Nuclei (%): 23% and 24%
  Population Tubulin-Different-Phenotype (%): 38% and 59%
  Total Cell Count: 146 and 148
Fibroblast; [6]
  Population Apoptotic (%): 31% and 66%
  Population Fragmented Nuclei (%): 14% and 42%
  Population Healthy Nuclei (%): 59% and 22%
  Population Hoechst High Intensity Objects (%): 6% and 7%
  Population Mitochondria Different-Phenotype (%): 7% and 3%
  Population Mitotic Cells (%): 68% and 33%
  Population Normal (%): 93% and 92%
  Population Pyknosed Nuclei (%): 26% and 35%
  Population Tubulin-Different-Phenotype (%): 36% and 75%
  Total Cell Count: 180 and 138
Fibroblast; [1]
  Population Apoptotic (%): 50% and 54%
  Population Fragmented Nuclei (%): 20% and 33%
  Population Healthy Nuclei (%): 62% and 50%
  Population Hoechst High Intensity Objects (%): 6% and 3%
  Population Membrane Permeable-Phenotype (%): 1% and 5%
  Population Mitochondria Different-Phenotype (%): 4% and 5%
  Population Mitotic Cells (%): 50% and 45%
  Population Normal (%): 93% and 96%
  Population Pyknosed Nuclei (%): 17% and 16%
  Population Tubulin-Different-Phenotype (%): 45% and 57%
  Total Cell Count: 148 and 147
Fibroblast; [2]
  Population Apoptotic (%): 44% and 61%
  Population Healthy Nuclei (%): 59% and 23%
  Population Hoechst High Intensity Objects (%): 5% and 8%
  Population Mitochondria Different-Phenotype (%): 12% and 22%
  Population Mitotic Cells (%): 55% and 38%
  Population Normal (%): 94% and 91%
  Population Pyknosed Nuclei (%): 27% and 36%
  Population Tubulin-Different-Phenotype (%): 43% and 77%
  Total Cell Count: 174 and 127
Fibroblast; [3]
  Population Apoptotic (%): 60% and 38%
  Population Fragmented Nuclei (%): 18% and 26%
  Population Healthy Nuclei (%): 66% and 59%
  Population Hoechst High Intensity Objects (%): 7% and 5%
  Population Mitochondria Different-Phenotype (%): 5% and 2%
  Population Mitotic Cells (%): 40% and 61%
  Population Normal (%): 92% and 94%
  Population Pyknosed Nuclei (%): 14%
  Population Tubulin-Different-Phenotype (%): 42% and 56%
  Total Cell Count: 145 and 133
Fibroblast; [4]
  Population Apoptotic (%): 52% and 59%
  Population Fragmented Nuclei (%): 20% and 43%
  Population Healthy Nuclei (%): 54% and 31%
  Population Hoechst High Intensity Objects (%): 9% and 2%
  Population Mitochondria Different-Phenotype (%): 12% and 15%
  Population Mitotic Cells (%): 47% and 40%
  Population Normal (%): 90% and 97%
  Population Pyknosed Nuclei (%): 24% and 25%
  Population Tubulin-Different-Phenotype (%): 47% and 89%
  Total Cell Count: 172 and 150
